# Rows were chosen to be rich in hits. Some 3.1% of all compounds tested hit in one or more screens of this group.
# HKDC1 inhibitor: HKDC1 (human) hexokinase inhibition | Q2TB90 | recombinant HKDC1, G6PDH/diaphorase resazurin coupled fluorescence | AID 493160 | hit rate 0.16% among 340,000 | inhibition, % at 20 µM;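 active = inhibition above about 35% when tested at 20 µM, limit read from the data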;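 also: plate controls were DMSO wells with enzyme for no effect and DMSO wells lacking enzyme for full effect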
# Target sequence (Q2TB90 whole entry, looked up): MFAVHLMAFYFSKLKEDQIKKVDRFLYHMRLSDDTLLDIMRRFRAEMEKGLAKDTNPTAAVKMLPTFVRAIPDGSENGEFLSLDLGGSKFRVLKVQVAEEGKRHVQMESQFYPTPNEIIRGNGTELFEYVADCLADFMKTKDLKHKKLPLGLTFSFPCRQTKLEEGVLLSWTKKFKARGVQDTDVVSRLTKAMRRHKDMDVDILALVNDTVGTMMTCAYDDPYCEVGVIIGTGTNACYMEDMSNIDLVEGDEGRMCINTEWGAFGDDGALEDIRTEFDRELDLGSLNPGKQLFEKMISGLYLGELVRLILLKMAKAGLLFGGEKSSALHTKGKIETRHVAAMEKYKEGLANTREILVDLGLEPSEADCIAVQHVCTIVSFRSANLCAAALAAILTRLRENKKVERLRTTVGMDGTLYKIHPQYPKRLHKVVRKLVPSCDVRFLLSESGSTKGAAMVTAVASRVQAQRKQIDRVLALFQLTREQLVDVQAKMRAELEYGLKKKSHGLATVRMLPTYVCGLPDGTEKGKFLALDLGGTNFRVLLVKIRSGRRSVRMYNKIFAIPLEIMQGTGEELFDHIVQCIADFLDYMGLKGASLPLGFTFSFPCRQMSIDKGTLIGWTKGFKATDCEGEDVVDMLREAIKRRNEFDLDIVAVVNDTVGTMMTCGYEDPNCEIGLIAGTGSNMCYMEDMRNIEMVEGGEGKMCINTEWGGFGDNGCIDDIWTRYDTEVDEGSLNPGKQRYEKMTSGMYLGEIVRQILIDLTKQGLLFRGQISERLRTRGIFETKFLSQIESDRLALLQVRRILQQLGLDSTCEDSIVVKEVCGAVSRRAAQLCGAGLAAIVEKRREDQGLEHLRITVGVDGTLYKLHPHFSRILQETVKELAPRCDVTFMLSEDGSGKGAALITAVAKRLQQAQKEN
#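 test system = in-house recombinant HK5 (HKDC1) enzyme | amount = HKDC1 at 5 µg/mL | control set = DMSO-enzyme wells negative, buffer-substituted wells positive | compound = one dose of 20 µM, 1% DMSO | schedule = reaction time 90 min, room temperature, protected from light | technique = resorufin fluorescence at 613 nm | reagent = glucose with 1 mM ATP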
# HSF1 activator: increases HSF-1 driven luciferase reporter signal | NIH3T3-HGL HSF-1 luciferase reporter, MG132, 8 h; 100% = twice DMSO control signal | activation, % at 9 µM | hit rate 1.7% among 300,000 | AID 504408;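 active = mean replicate activation of at least 50% with a set share of replicates each reaching 50%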;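 also: 0% = median of the neutral control wells and 100% = twice that signal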
# Hsp70 act: Hsp70 transcriptional activation, primary screen; hit rate 0.04% among 200,000; HeLa Hsp70 promoter luciferase reporter, luminescence; scaled: vehicle 0, proteasome-inhibitor control 100%; AID 1203; activation, % at 10 µM;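 active = activation above the mean across all tested compounds plus 3 SD, cutoff set per campaign, cut at about 5.5% in these data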;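 also: 100% = MG132 at 30 µM as the positive control and 0% = DMSO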
# Tb hexokinase: T. brucei hexokinase 1 inhibition; recombinant TbHK1, G6PDH-coupled NADH A340; inhibition, % at 10 µM; hit rate 0.11% among 220,000; AID 1430;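 active = inhibition of 50% or more in the single-dose primary screen; inactive = inhibition below 50%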
# HSF1 inh: HSF1 inhibition. NIH3T3-HGL HSE-luciferase, MG132-induced, luminescence 8 h; hits give low values. activity change, negative = inhibition, % at 7.5 µM (by protocol). hit rate 0.77% among 300,000. AID 2098;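 active = more than half of replicate wells show activity change below -50%, luminescence cut by over half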;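 also: luciferase reports HSF-1 transcriptional activity via heat shock element; 0% = median of DMSO wells and -100% = zero luminescence signal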
# HSP90 refold inh: inhibitors of HSP90 luciferase refolding in rabbit reticulocyte lysate; luciferase refolding luminescence, 3 h; inhibition, % at 5.6 µM; hit rate 0.91% among 290,000; AID 1789;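 active = inhibition above the screen-wide mean plus 3 SD, computed separately per campaign, cut at about 16% in these data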;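 also: 0% = DMSO wells and 100% = 60 µM geldanamycin wells; inhibitors lower the luminescence because luciferase stays unfolded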
# * = called active by the depositor; ? = inconclusive; nt = no result shown.
SMILES,HKDC1 inhibitor,HSF1 activator,Hsp70 act,Tb hexokinase,HSF1 inh,HSP90 refold inh
Cc1ccc(/C=N/Nc2nncc(-c3ccccc3)n2)o1,3,1,0,-30,3,-3
COc1ccc(C(=O)/C=C/c2ccc(OC)c(Cn3nnc4ccccc43)c2)cc1,3,80*,0,-15,44,-3
O=C(CSc1ccc(F)cc1)Nc1ccc(C2SCCS2)cc1,-3,60*,nt,-5,46,-5
O=C(Nc1ccc(Nc2ccccc2)cc1)Nc1ccccc1Cl,1,56*,nt,1,34,-4
CCOC(=O)Cc1csc2nc(-c3ccccc3)nn12,-7,4,nt,-1,-1,3
CCc1cccc(C)c1NC(=S)N(CCOC)C(C)c1ccco1 (centres undefined),-6,7,nt,3,5,-1
CC(C)CSc1nnc2c(n1)[nH]c1ccccc12,-10,59*,0,-11,22,0
O=c1oc(-c2ccccc2)nc2sc3c(c12)CCCC3,-6,69*,0,-4,51,5
COc1ccc(/C=C2\SC(N3CCCCC3)=NC2=O)cc1,-3,5,nt,nt,4,-2
O=C(Cn1c(/C=C/c2ccccc2)nc2ccccc21)Nc1ccc(F)cc1,6,57*,0,0,39,4
O=C(Nc1c(C(=O)c2ccccc2)oc2ccccc12)c1cc(-c2ccccc2O)n[nH]1,-13,66*,0,-3,25,-5
Cc1cccnc1Nc1nc(-c2ccccc2)cs1,3,?,nt,nt,38,5
COc1ccc(CCNC(=O)/C=C\c2ccccc2)cc1OC,17,4,0,1,-6,2
COc1cccc2cc(-c3ccccc3)c(=O)oc12,3,62*,0,-8,27,-3
Cc1nc2cc(-c3ccccc3)sc2c(=O)n1N,-4,-58,0,-1,-53*,49*
O=C(Nc1nc(-c2cc3ccccc3oc2=O)cs1)c1ccc(Br)o1,0,66*,0,-17,32,1
O=C(O)CC(C(=O)O)N1C(=O)/C(=C/C=C/c2ccco2)SC1=S (centres undefined),9,-10,nt,-10,-3,-4
COc1ccc2c(c1)CCc1c(C(=O)N(C)c3ccccc3)noc1-2,0,69*,1,-5,37,2
Cc1ccc(N=CC2=C(O)CC(c3ccccc3Cl)CC2=O)cc1 (centres undefined),-1,0,nt,-12,5,2
Cc1ccc(NC2=C/C(=N/S(=O)(=O)c3cccs3)c3ccccc3C2=O)cc1C,15,11,0,10,2,2
COCOc1cc(O)c(C(=O)/C=C/c2ccccc2)c(OCOC)c1,8,155*,nt,nt,151,nt
C=C(C(=O)c1ccccc1)C(CC(=O)c1ccccc1)c1ccccc1 (centres undefined),9,144*,0,2,86,1
Cc1cccc(/N=C/c2nc(-c3ccccc3Br)oc2O)n1,-5,91*,0,-6,45,1
O=C(/C=C/c1ccc(Cl)cc1Cl)N1CCc2ccccc21,9,55*,1,-7,22,-4
O=C(O)c1cc([N+](=O)[O-])c(NCCC2=CCCCC2)c([N+](=O)[O-])c1,1,59*,0,7,20,4
SMILES,HKDC1 inhibitor,HSF1 activator,Hsp70 act,Tb hexokinase,HSF1 inh,HSP90 refold inh
COc1ccc(N2C(=O)c3ccccc3C2=O)cc1,-3,32,0,0,5,-2
Nc1ccc2oc(C3CCCCC3)nc2c1,5,-93,0,0,-91*,-2
CC(C)CCN1CCN(Cc2cccc(-n3cccn3)c2)CC1CCO (centres undefined),-5,4,0,5,-9,4
Cc1ccc(C)n1-n1c(C)nc2sc(-c3ccccc3)cc2c1=O,-2,6,0,-13,23,2
O/N=C/c1ccc(OCc2ccccc2F)c(Cl)c1,0,84*,0,2,41,-3
OCC[C@@H]1C[C@@H](O)[C@H](O)[C@@]2(Cc3ccccc3CO2)O1,-2,-74,nt,nt,-66*,-1
COc1ccc(NC(=O)CN(Cc2ccco2)Cc2ccco2)cc1S(=O)(=O)N1CCCCC1,-3,nt,nt,nt,nt,nt
NC(=O)c1ccc[n+]([C@H]2O[C@@H](COP(=O)([O-])OP(=O)(O)OC[C@H]3O[C@@H](n4cnc5c(N)ncnc54)[C@H](O)[C@@H]3O)[C@H](O)[C@@H]2O)c1,-5,nt,nt,nt,nt,nt
CCCCn1c(SCc2nc3ccccc3s2)nc2ccccc2c1=O,-2,39,0,-11,14,3
CCc1cccc(CC)c1NC(=S)N1CCn2cccc2C1c1cccnc1 (centres undefined),-9,-65,0,3,-55*,5
Cc1ccc(S(=O)(=O)N2CCN(C(=O)C3CCN(c4ncnc5sc(C)c(C)c45)CC3)CC2)c(C)c1,1,nt,nt,nt,nt,nt
CN(C)CCNc1nc2sc3c(c2c(=O)n1-c1ccccc1)CCCCC3,-2,50*,nt,-5,14,0
Cc1ccc2nc(NC(=O)c3ccccc3F)sc2c1,1,15,nt,nt,2,8
COc1ccc(N=C(C)C2=C(O)c3ccccc3C2=O)cc1,7,67*,0,3,36,0
COC(=O)c1ccc(-c2nc(O)c(C)s2)cc1,0,5,0,-7,3,1
O=C(NCc1ccncc1)C1CCN(S(=O)(=O)c2cccc(C(F)(F)F)c2)CC1,-3,-62,nt,nt,-53*,1
C/C(=N/NC(=O)c1cccs1)c1ccco1,-8,56*,1,-29,14,6
CC1Cc2ccccc2N1C(=O)CSc1ccccc1 (centres undefined),-13,26,0,5,29,-7
C=C1CCC[C@]2(C)C[C@H]3OC(=O)C(CNCC(C)C)[C@H]3CC12 (some centres undefined),-3,68*,nt,nt,38,0
O=C(NC(=S)Nc1cccc(Cl)c1N1CCCCC1)c1ccc2c(c1)OCCO2,3,-66,0,-6,-58*,-1
Cc1ccc(N/C=C(/C#N)c2ccsc2)cc1C,2,101*,0,-34,58,3
O=C(CCC(=O)c1cccs1)c1cccs1,13,55*,0,0,30,1
CCNc1c([N+](=O)[O-])c(=O)oc2ccccc12,-5,0,0,-12,-12,-3
COC(=O)c1cccc(C(=O)N2CCCC(C(=O)c3ccccc3OC)C2)c1 (centres undefined),-2,59*,nt,nt,20,-4
COc1cc(C=C2C(=O)c3ccccc3C2=O)ccc1O,-1,5,nt,-11,4,9
Cc1cccc(C2c3[nH]c4ccccc4c3CCN2Cc2cnn(-c3ccc(F)cc3)c2)n1 (centres undefined),17,56*,0,-5,25,2
